Assay results from publication PMC7449315 (Journal for Immunotherapy of Cancer, 2020).

Experiment: phase I trial: safety and tolerability
Type: in vivo, human
Outline: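 Fifteen patients were dosed orally twice daily (three per cohort, 100–800 mg). AEs, DLTs, physical exams, vital signs, ECGs and laboratory chemistry, hematology and coagulation were recorded from first dose to end of treatment. AEs were graded by the investigator using NCI CTCAE v4.03. DLTs were assessed in cycle 1 (days 1–28): grade ≥3 or immune-related non-hematologic events, and grade ≥4 hematologic events.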

[1] = 800 mg two times per day, one patient

NS(=O)(=O)[C@H]1CC[C@](F)(CC[C@H]2c3ccccc3-c3cncn32)CC1 [M4112]
1 (33.3) n (%): Cough (100 mg two times per day (n=3)) | Decreased appetite (100 mg two times per day (n=3)) | Dysphagia (100 mg two times per day (n=3)) | Maculopapular rash (100 mg two times per day (n=3)) | Nausea (100 mg two times per day (n=3)) | Palmar-plantar erythrodysesthesia syndrome (100 mg two times per day (n=3)) | Blood creatine phosphokinase increased (200 mg two times per day (n=3)) | Cough (200 mg two times per day (n=3)) | Dehydration (200 mg two times per day (n=3)) | Diarrhea (200 mg two times per day (n=3)) | Fever (200 mg two times per day (n=3)) | Hypercalcemia (200 mg two times per day (n=3)) | Lipase increased (200 mg two times per day (n=3)) | Lymphocyte count decreased (200 mg two times per day (n=3)) | Nausea (200 mg two times per day (n=3)) | Platelet count decreased (200 mg two times per day (n=3)) | Vomiting (200 mg two times per day (n=3)) | Abdominal distension (400 mg two times per day (n=3)) | Abdominal pain (400 mg two times per day (n=3)) | Alanine aminotransferase increased (400 mg two times per day (n=3)) | Amylase increased (400 mg two times per day (n=3)) | Anemia of malignant disease (400 mg two times per day (n=3)) | Any SAE (400 mg two times per day (n=3)) | Blood creatine phosphokinase increased (400 mg two times per day (n=3)) | Blood creatinine increased (400 mg two times per day (n=3)) | Cough (400 mg two times per day (n=3)) | Decreased appetite (400 mg two times per day (n=3)) | Dysphagia (400 mg two times per day (n=3)) | Fatigue (400 mg two times per day (n=3)) | Hypercalcemia (400 mg two times per day (n=3)) | Maculopapular rash (400 mg two times per day (n=3)) | Palmar-plantar erythrodysesthesia syndrome (400 mg two times per day (n=3)) | Tumor pain (400 mg two times per day (n=3)) | Abdominal distension (600 mg two times per day (n=3)) | Abdominal pain (600 mg two times per day (n=3)) | Amylase increased (600 mg two times per day (n=3)) | Anemia of malignant disease (600 mg two times per day (n=3)) | Any SAE (600 mg two times per day (n=3)) | Blood alkaline phosphatase increased (600 mg two times per day (n=3)) | Blood creatinine increased (600 mg two times per day (n=3)) | Dehydration (600 mg two times per day (n=3)) | Fatigue (600 mg two times per day (n=3)) | Gamma-glutamyl transferase increased (600 mg two times per day (n=3)) | Nausea (600 mg two times per day (n=3)) | Tumor pain (600 mg two times per day (n=3)) | Vomiting (600 mg two times per day (n=3)) | Alanine aminotransferase increased (800 mg two times per day (n=3)) | Any SAE (800 mg two times per day (n=3)) | Blood alkaline phosphatase increased (800 mg two times per day (n=3)) | Blood creatine phosphokinase increased (800 mg two times per day (n=3)) | Blood creatinine increased (800 mg two times per day (n=3)) | Decreased appetite (800 mg two times per day (n=3)) | Fatigue (800 mg two times per day (n=3)) | Fever (800 mg two times per day (n=3)) | Gamma-glutamyl transferase increased (800 mg two times per day (n=3)) | Lymphocyte count decreased (800 mg two times per day (n=3)) | Nausea (800 mg two times per day (n=3)) | Platelet count decreased (800 mg two times per day (n=3))
Two patients: dose reductions due to AEs (one grade 3 diarrhea and one grade 3 rash after the DLT period) (600 mg two times per day)
grade 2 ascites: serious TEAE (one patient, 600 mg two times per day cohort, unrelated to treatment)
no MTD was defined: MTD (doses up to 800 mg two times per day)
13.3%: patients who discontinued M4112 treatment due to TEAEs (two of 15 patients)
3 (20.0) n (%): Any SAE (Total (N=15)) | Blood creatine phosphokinase increased (Total (N=15)) | Blood creatinine increased (Total (N=15)) | Cough (Total (N=15)) | Decreased appetite (Total (N=15)) | Diarrhea (Total (N=15)) | Lipase increased (Total (N=15))
no deaths reported: deaths during the dose-escalation phase (all doses)
4 (26.7) n (%): Nausea (Total (N=15)) | Vomiting (Total (N=15))
2 (13.3) n (%): Abdominal distension (Total (N=15)) | Abdominal pain (Total (N=15)) | Alanine aminotransferase increased (Total (N=15)) | Amylase increased (Total (N=15)) | Anemia of malignant disease (Total (N=15)) | Aspartate aminotransferase increased (Total (N=15)) | Blood alkaline phosphatase increased (Total (N=15)) | Dehydration (Total (N=15)) | Dyspepsia (Total (N=15)) | Dysphagia (Total (N=15)) | Fever (Total (N=15)) | Gamma-glutamyl transferase increased (Total (N=15)) | Hypercalcemia (Total (N=15)) | Lymphocyte count decreased (Total (N=15)) | Maculopapular rash (Total (N=15)) | Palmar-plantar erythrodysesthesia syndrome (Total (N=15)) | Platelet count decreased (Total (N=15)) | Tumor pain (Total (N=15))
not established: RP2D (in vivo)
33.3%: TEAE fatigue (all patients (N=15))
0 n (%): Any SAE (100 mg two times per day (n=3)) | Any SAE (200 mg two times per day (n=3))
15 (100) n (%): Any AE (Total (N=15))
grade 3 allergic dermatitis: DLT during cycle 1 [1] | serious TEAE (one patient, 800 mg two times per day cohort, related to treatment)
3 (100) n (%): Any AE (100 mg two times per day (n=3)) | Any AE (200 mg two times per day (n=3)) | Any AE (400 mg two times per day (n=3)) | Any AE (600 mg two times per day (n=3)) | Any AE (800 mg two times per day (n=3))
5 (33.3) n (%): Fatigue (Total (N=15))
0 (0.0) n (%): Abdominal distension (100 mg two times per day (n=3)) | Abdominal pain (100 mg two times per day (n=3)) | Alanine aminotransferase increased (100 mg two times per day (n=3)) | Amylase increased (100 mg two times per day (n=3)) | Anemia of malignant disease (100 mg two times per day (n=3)) | Aspartate aminotransferase increased (100 mg two times per day (n=3)) | Blood alkaline phosphatase increased (100 mg two times per day (n=3)) | Blood creatine phosphokinase increased (100 mg two times per day (n=3)) | Blood creatinine increased (100 mg two times per day (n=3)) | Dehydration (100 mg two times per day (n=3)) | Diarrhea (100 mg two times per day (n=3)) | Fever (100 mg two times per day (n=3)) | Gamma-glutamyl transferase increased (100 mg two times per day (n=3)) | Hypercalcemia (100 mg two times per day (n=3)) | Lipase increased (100 mg two times per day (n=3)) | Lymphocyte count decreased (100 mg two times per day (n=3)) | Platelet count decreased (100 mg two times per day (n=3)) | Tumor pain (100 mg two times per day (n=3)) | Abdominal distension (200 mg two times per day (n=3)) | Abdominal pain (200 mg two times per day (n=3)) | Alanine aminotransferase increased (200 mg two times per day (n=3)) | Amylase increased (200 mg two times per day (n=3)) | Anemia of malignant disease (200 mg two times per day (n=3)) | Aspartate aminotransferase increased (200 mg two times per day (n=3)) | Blood alkaline phosphatase increased (200 mg two times per day (n=3)) | Blood creatinine increased (200 mg two times per day (n=3)) | Decreased appetite (200 mg two times per day (n=3)) | Dyspepsia (200 mg two times per day (n=3)) | Dysphagia (200 mg two times per day (n=3)) | Fatigue (200 mg two times per day (n=3)) | Gamma-glutamyl transferase increased (200 mg two times per day (n=3)) | Maculopapular rash (200 mg two times per day (n=3)) | Palmar-plantar erythrodysesthesia syndrome (200 mg two times per day (n=3)) | Tumor pain (200 mg two times per day (n=3)) | Aspartate aminotransferase increased (400 mg two times per day (n=3)) | Blood alkaline phosphatase increased (400 mg two times per day (n=3)) | Dehydration (400 mg two times per day (n=3)) | Diarrhea (400 mg two times per day (n=3)) | Dyspepsia (400 mg two times per day (n=3)) | Fever (400 mg two times per day (n=3)) | Gamma-glutamyl transferase increased (400 mg two times per day (n=3)) | Lipase increased (400 mg two times per day (n=3)) | Lymphocyte count decreased (400 mg two times per day (n=3)) | Nausea (400 mg two times per day (n=3)) | Platelet count decreased (400 mg two times per day (n=3)) | Vomiting (400 mg two times per day (n=3)) | Alanine aminotransferase increased (600 mg two times per day (n=3)) | Aspartate aminotransferase increased (600 mg two times per day (n=3)) | Blood creatine phosphokinase increased (600 mg two times per day (n=3)) | Cough (600 mg two times per day (n=3)) | Decreased appetite (600 mg two times per day (n=3)) | Dyspepsia (600 mg two times per day (n=3)) | Dysphagia (600 mg two times per day (n=3)) | Fever (600 mg two times per day (n=3)) | Hypercalcemia (600 mg two times per day (n=3)) | Lymphocyte count decreased (600 mg two times per day (n=3)) | Maculopapular rash (600 mg two times per day (n=3)) | Palmar-plantar erythrodysesthesia syndrome (600 mg two times per day (n=3)) | Platelet count decreased (600 mg two times per day (n=3)) | Abdominal distension (800 mg two times per day (n=3)) | Abdominal pain (800 mg two times per day (n=3)) | Amylase increased (800 mg two times per day (n=3)) | Anemia of malignant disease (800 mg two times per day (n=3)) | Cough (800 mg two times per day (n=3)) | Dehydration (800 mg two times per day (n=3)) | Diarrhea (800 mg two times per day (n=3)) | Dyspepsia (800 mg two times per day (n=3)) | Dysphagia (800 mg two times per day (n=3)) | Hypercalcemia (800 mg two times per day (n=3)) | Lipase increased (800 mg two times per day (n=3)) | Maculopapular rash (800 mg two times per day (n=3)) | Palmar-plantar erythrodysesthesia syndrome (800 mg two times per day (n=3)) | Tumor pain (800 mg two times per day (n=3)) | Vomiting (800 mg two times per day (n=3))
no DLTs were observed: DLT (600 mg two times per day (n=3))
20.5%: median probability of a DLT (Bayesian model estimate) (800 mg)
2 (66.7) n (%): Dyspepsia (100 mg two times per day (n=3)) | Fatigue (100 mg two times per day (n=3)) | Vomiting (100 mg two times per day (n=3)) | Diarrhea (600 mg two times per day (n=3)) | Lipase increased (600 mg two times per day (n=3)) | Aspartate aminotransferase increased (800 mg two times per day (n=3))
26.7%: TEAE nausea (all patients (N=15)) | TEAE vomiting (all patients (N=15))
≤ 6 h: time to resolution of the DLT after treatment withdrawal (800 mg two times per day, grade 3 allergic dermatitis with fever and hypotension)
grade 3 disease progression: serious TEAE (one patient, 400 mg two times per day cohort, unrelated to treatment)
3.1%–62.2: probability of a DLT, 95% credible interval (800 mg)
grade 2 QT prolongation: QT prolongation resulting in dose reduction (not a DLT) [1]
